Results: ChEMBL document CHEMBL4837188, “Identification of Novel Tricyclic Benzo[1,3]oxazinyloxazolidinones as Potent Antibacterial Agents with Excellent Pharmacokinetic Profiles against Drug-Resistant Pathogens” (J Med Chem, 2021)
≈ marks a conversion by molar mass, not a printed value.

Legend:
[1] = test system: Mycobacterium tuberculosis; assay: Antitubercular activity against Mycobacterium tuberculosis H37Rv assessed as inhibition of bacterial growth incubated for 7 days by MABA; assay type: functional; conditions: 168 h, time 7 day
Outline: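 Microplate alamar blue assay. H37Rv or clinical isolates were grown to late log phase in 7H9 broth with glycerol, Tween 80 and ADC, then 2 × 10⁵ CFU added to two-fold dilutions. Final range 32–0.5 μg/mL, lowered to 2–0.016 μg/mL for active compounds. 37 °C, 7 days, then alamar blue 16 h. Fluorescence 530/590 nm. MIC is the lowest concentration giving ≥90% reduction; INH and RFP were controls.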

Escherichia coli = assay: Antibacterial activity against Escherichia coli 25922 assessed as inhibition of bacterial growth incubated for 18 hrs by broth microdilution method; assay type: functional; conditions: ATCC 25922
Outline: (§1)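 Broth microdilution in 96-well plates. Media: cation-adjusted Mueller−Hinton broth for S. aureus, brain heart infusion for VRE, Mueller−Hinton broth for the other strains. Incubated at 37 °C for 18 h, then A600 read. Percent growth inhibition calculated against 1% DMSO vehicle.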

Bacillus subtilis = assay: Antibacterial activity against Bacillus subtilis 168 assessed as inhibition of bacterial growth incubated for 18 hrs by broth microdilution method; assay type: functional; outline: as §1
Staphylococcus aureus [2] = assay: Antibacterial activity against Staphylococcus aureus ATCC 29213 assessed as inhibition of bacterial growth incubated for 18 hrs by broth microdilution method; assay type: functional; outline: as §1
[3] = test system: Staphylococcus epidermidis; assay: Antibacterial activity against methicillin resistant Staphylococcus epidermidis assessed as bacterial growth inhibition after 18 hrs by broth microdilution method; assay type: functional
Enterococcus faecalis [4] = assay: Antibacterial activity against linezolid resistant Enterococcus faecalis assessed as bacterial growth inhibition after 18 hrs by broth microdilution method; assay type: functional
Staphylococcus capitis = assay: Antibacterial activity against linezolid resistant Staphylococcus capitis assessed as bacterial growth inhibition after 18 hrs by broth microdilution method; assay type: functional
Enterococcus faecalis [5] = assay: Antibacterial activity against Enterococcus faecalis ATCC 29212 assessed as bacterial growth inhibition after 18 hrs by broth microdilution method; assay type: functional; outline: as §1
Staphylococcus aureus [6] = assay: Antibacterial activity against vancomycin intermediate Staphylococcus aureus assessed as bacterial growth inhibition after 18 hrs by broth microdilution method; assay type: functional
Enterococcus = assay: Antibacterial activity against vancomycin resistant Enterococcus assessed as bacterial growth inhibition after 18 hrs by broth microdilution method; assay type: functional
Enterococcus faecium [7] = assay: Antibacterial activity against linezolid resistant Enterococcus faecium 13549 assessed as bacterial growth inhibition after 18 hrs by broth microdilution method; assay type: functional
Enterococcus faecium [8] = assay: Antibacterial activity against Enterococcus faecium ATCC 49624 assessed as bacterial growth inhibition after 18 hrs by broth microdilution method; assay type: functional; outline: as §1
Staphylococcus aureus [9] = assay: Antibacterial activity against methicillin resistant Staphylococcus aureus assessed as bacterial growth inhibition after 18 hrs by broth microdilution method; assay type: functional
[10] = Metabolic stability in CD-1 mouse liver microsomes assessed as substrate remaining in presence of NADPH incubated for 30 mins by LC-MS analysis; assay type: ADME, Microsome; conditions: read-out: Stabilty
Outline: (§2)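 Microsomes from male CD-1 mouse or pooled human, 1 mg/mL protein in 0.05 M phosphate buffer pH 7.4. Compound at final 0.1 μM with DMSO cosolvent. Incubated at 37 °C with 1 mM NADPH, or with buffer in place of NADPH. Sampled at 0 and 30 min and quenched with acetonitrile. LC−MS measurement; substrate remaining at 30 min normalized to time zero.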

[11] = Metabolic stability in pooled human liver microsomes assessed as substrate remaining in presence of NADPH incubated for 30 mins by LC-MS analysis; assay type: ADME, Microsome; conditions: read-out: Stabilty; outline: as §2
[12] = Metabolic stability in pooled human liver microsomes incubated for 30 mins by LC-MS analysis; assay type: ADME, Microsome; conditions: read-out: Stabilty; outline: as §2
[13] = Metabolic stability in CD-1 mouse liver microsomes incubated for 30 mins by LC-MS analysis; assay type: ADME, Microsome; outline: as §2
[14] = Mycobacterium tuberculosis, H37Rv, read-out: MIC

Row | Compound | MIC [1, 14] [µg/mL] | MIC (Escherichia coli) [µg/mL] | MIC (Bacillus subtilis) [µg/mL] | MIC (Staphylococcus aureus [2]) [µg/mL] | also measured
1 | N#Cc1ccc(-c2cc3c(cc2F)O[C@H]2[C@H](CN)OC(=O)N2C3)cn1 | 0.26 (≈ 0.764 µM) | – | – | – | –
2 | N#Cc1ccc(-c2ccc3c(c2)CN2C(=O)O[C@@H](CN)[C@@H]2O3)cn1 | 2.94 (≈ 9.12 µM) | > 64 | > 64 | > 64 | –
3 | CC(=O)NC[C@@H]1OC(=O)N2Cc3cc(-c4ccc(-c5nnn(C)n5)nc4)c(F)cc3O[C@@H]12 | 0.54 (≈ 1.23 µM) | > 64 | 0.125 (≈ 0.284 µM) | 0.125 (≈ 0.284 µM) | MIC [3]: 1 µg/mL (≈ 2.28 µM); MIC (Enterococcus faecalis [4]): 1 µg/mL (≈ 2.28 µM); MIC (Staphylococcus capitis): 2 µg/mL (≈ 4.55 µM); MIC (Enterococcus faecalis [5]): 0.5 µg/mL (≈ 1.14 µM); MIC (Staphylococcus aureus [6]): 0.5 µg/mL (≈ 1.14 µM); MIC (Enterococcus): 0.25 µg/mL (≈ 0.569 µM); MIC (Enterococcus faecium [7]): 2 µg/mL (≈ 4.55 µM); MIC (Enterococcus faecium [8]): 1 µg/mL (≈ 2.28 µM); MIC (Staphylococcus aureus [9]): 0.5 µg/mL (≈ 1.14 µM)
4 | NC[C@@H]1OC(=O)N2Cc3cc(N4CCOCC4)c(F)cc3O[C@@H]12 | > 32 | > 64 | > 64 | > 64 | –
5 | NC[C@@H]1OC(=O)N2Cc3cc(N4CCOCC4)ccc3O[C@@H]12 | > 32 | – | – | – | –
6 | CC(=O)NC[C@@H]1OC(=O)N2Cc3cc(-c4ccc(C#N)nc4)ccc3O[C@@H]12 | 12.2 (≈ 33.6 µM) | > 64 | 1 (≈ 2.74 µM) | 0.5 (≈ 1.37 µM) | –
7 | CC(=O)NC[C@H]1OC(=O)N2Cc3cc(-c4ccc(C#N)nc4)c(F)cc3O[C@H]12 | > 32 | – | – | > 64 | –
8 | Cn1nnc(-c2ccc(-c3cc4c(cc3F)O[C@H]3[C@H](CN)OC(=O)N3C4)cn2)n1 | 0.47 (≈ 1.18 µM) | > 64 | > 64 | 32 (≈ 80.5 µM) | –
9 | CC(=O)NC[C@@H]1OC(=O)N2Cc3cc(N4CCOCC4)c(F)cc3O[C@@H]12 | 31.7 (≈ 86.8 µM) | > 64 | 8 (≈ 21.9 µM) | 2 (≈ 5.47 µM) | –
10 | CC(=O)NC[C@@H]1OC(=O)N2c3cc(F)c(Br)cc3OC[C@@H]12 | – | – | – | – | remaining at 0.5 h [10]: 73.4%; remaining at 0.5 h [11]: 71.4%; remaining at 0.5 h [12]: 110%; Stabilty ([13]; mouse, microsomes, 0.5 h): 125%
11 | CC(=O)NC[C@@H]1OC(=O)N2Cc3cc(Br)c(F)cc3O[C@@H]12 | – | – | – | – | remaining at 0.5 h [10]: 105%; remaining at 0.5 h [11]: 111%; remaining at 0.5 h [12]: 93.8%; remaining at 0.5 h ([13]; CD-1, mouse, liver microsomes, read-out: Stabilty): 102%
12 | CC(=O)NC[C@@H]1OC(=O)N2Cc3cc(N4CCOCC4)ccc3O[C@@H]12 | > 32 | – | – | – | –
13 | CC(=O)NC[C@@H]1OC(=O)N2Cc3cc(F)c(-c4ccc(C#N)nc4)cc3O[C@@H]12 (racemic) | > 32 | > 64 | > 64 | > 64 | –
14 | CC(=O)NC[C@@H]1OC(=O)N2Cc3cc(F)c(N4CCOCC4)cc3O[C@@H]12 (racemic) | > 32 | – | – | – | –
15 | NC[C@@H]1OC(=O)N2Cc3cc(F)c(N4CCOCC4)cc3O[C@@H]12 (racemic) | > 32 | – | – | – | –
16 | N#Cc1ccc(-c2cc3c(cc2F)CN2C(=O)O[C@@H](CN)[C@@H]2O3)cn1 (racemic) | > 32 | > 64 | > 64 | > 64 | –
17 | CC(=O)NCC1OC(=O)N2Cc3cc(-c4ccc(C#N)nc4)c(F)cc3OC12 (racemic; cis) | – | – | – | – | MIC [1]: 15.51 µg/mL (≈ 40.6 µM)
18 | CC(=O)NCC1OC(=O)N2Cc3cc(-c4ccc(C#N)nc4)c(F)cc3OC12 (racemic; trans) | – | – | – | – | MIC [1]: 1.58 µg/mL (≈ 4.13 µM)
19 | CC1(C)S[C@@H]2[C@H](NC(=O)[C@H](N)c3ccccc3)C(=O)N2[C@H]1C(=O)O [AMPICILLIN] | – | – | 0.25 (≈ 0.715 µM) | 0.25 (≈ 0.715 µM) | MIC [3]: > 32 µg/mL; MIC (Staphylococcus aureus [9]): > 32 µg/mL
20 | CC(=O)NC[C@H]1CN(c2ccc(N3CCOCC3)c(F)c2)C(=O)O1 [LINEZOLID] | 0.88 (≈ 2.61 µM) | > 64 | 0.25 (≈ 0.741 µM) | 0.125 (≈ 0.371 µM) | MIC (Staphylococcus capitis): ≥ 16 µg/mL; MIC (Enterococcus faecium [7]): 8 µg/mL (≈ 23.7 µM); MIC (Enterococcus faecium [8]): 2 µg/mL (≈ 5.93 µM)
21 | CN[C@H](CC(C)C)C(=O)N[C@H]1C(=O)N[C@@H](CC(N)=O)C(=O)N[C@H]2C(=O)N[C@H]3C(=O)N[C@H](C(=O)N[C@H](C(=O)O)c4cc(O)cc(O)c4-c4cc3ccc4O)[C@H](O)c3ccc(c(Cl)c3)Oc3cc2cc(c3O[C@@H]2O[C@H](CO)[C@@H](O)[C@H](O)[C@H]2O[C@H]2C[C@](C)(N)[C@H](O)[C@H](C)O2)Oc2ccc(cc2Cl)[C@H]1O [VANCOMYCIN] | – | 64 (≈ 44.2 µM) | 0.25 (≈ 0.173 µM) | – | MIC [3]: < 2 µg/mL; MIC (Staphylococcus aureus [6]): > 32 µg/mL; MIC (Enterococcus): > 32 µg/mL
